Assay results: ChEMBL document CHEMBL2331523, “Regioselective synthesis of isoxazole-mercaptobenzimidazole hybrids and their in vivo analgesic and anti-inflammatory activity studies” (2013)

Assays:
Type in all cases: functional
Mus musculus = assay: Analgesic activity in mouse assessed as increase in paw withdrawal latency at 50 mg/kg after 120 mins by hot plate test (reference value: 6.07 +/- 0.057 secs)
Rattus norvegicus [1] = assay: Antiinflammatory activity in rat assessed as inhibition of carrageenan-induced paw oedema at 50 mg/kg after 60 mins relative to untreated control; conditions: 1 h
Outline: (§1)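 Carrageenan-induced hind-paw oedema (Winter method). The text names both rats and mice. Test agents dosed at 100 mg/kg body weight, reference at 50 mg/kg body weight. Paw thickness measured in mm at 60 and 180 min after carrageenan injection. Percent oedema inhibition calculated against the saline control group. Six animals per group, mean ± SD. One-way ANOVA with Newman-Keuls test.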

Rattus norvegicus [2] = assay: Antiinflammatory activity in rat assessed as inhibition of carrageenan-induced paw oedema at 50 mg/kg after 180 mins relative to untreated control; conditions: 3 h; outline: as §1

| SMILES | Time (Mus musculus) [s] | inhibition in vivo at 50 mg/kg (Rattus norvegicus [1]) [%] | inhibition in vivo at 50 mg/kg (Rattus norvegicus [2]) [%] |
| --- | --- | --- | --- |
| CC(C)=CCN1CC[C@]2(C)c3cc(O)ccc3C[C@H]1[C@H]2C [(+)-PENTAZOCINE] | 14.1 | – | – |
| O=C(O)Cc1ccccc1Nc1c(Cl)cccc1Cl [DICLOFENAC] | – | 44.5 | 45.8 |
